Source: ChEMBL document CHEMBL1134769, “Potent and selective nonpeptide inhibitors of caspases 3 and 7” (J Med Chem, 2001)
The source made the active and inactive calls. No cut-off for these calls is given here.

Assays:
Caspase-6 = biological target: T1, Caspase-6 (Homo sapiens, UniProt P55212); assay: Inhibitory activity against Caspase-6; settings: read-out: Ki app
T1 sequence (P55212 whole entry): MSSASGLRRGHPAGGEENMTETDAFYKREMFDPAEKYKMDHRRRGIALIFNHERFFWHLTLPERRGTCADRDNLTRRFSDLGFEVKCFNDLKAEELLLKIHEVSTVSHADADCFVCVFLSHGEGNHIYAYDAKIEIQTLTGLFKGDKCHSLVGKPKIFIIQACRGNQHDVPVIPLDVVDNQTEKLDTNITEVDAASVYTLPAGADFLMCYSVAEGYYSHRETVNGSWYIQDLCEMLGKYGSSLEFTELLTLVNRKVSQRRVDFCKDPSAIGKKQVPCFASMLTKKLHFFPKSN
Procedure, shortened: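 Recombinant full-length human caspase 6 (~10 units/assay) in 50 mM Tris-HCl pH 7.4 with 0.1% CHAPS, 1.5 mM MgCl2, 1 mM EDTA and 5 mM β-mercaptoethanol. Substrate 10 μM Ac-DEVD-AMC. AMC monitored at 360/460 nm, 30 °C, final DMSO 5%. Single-dose screen (typically 5–50 μM), then IC50 determination.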

Caspase-1 = biological target: T2, Caspase-1 (Homo sapiens, UniProt P29466); assay: Inhibitory activity against caspase-1; settings: read-out: Ki app
T2 sequence (P29466 whole entry): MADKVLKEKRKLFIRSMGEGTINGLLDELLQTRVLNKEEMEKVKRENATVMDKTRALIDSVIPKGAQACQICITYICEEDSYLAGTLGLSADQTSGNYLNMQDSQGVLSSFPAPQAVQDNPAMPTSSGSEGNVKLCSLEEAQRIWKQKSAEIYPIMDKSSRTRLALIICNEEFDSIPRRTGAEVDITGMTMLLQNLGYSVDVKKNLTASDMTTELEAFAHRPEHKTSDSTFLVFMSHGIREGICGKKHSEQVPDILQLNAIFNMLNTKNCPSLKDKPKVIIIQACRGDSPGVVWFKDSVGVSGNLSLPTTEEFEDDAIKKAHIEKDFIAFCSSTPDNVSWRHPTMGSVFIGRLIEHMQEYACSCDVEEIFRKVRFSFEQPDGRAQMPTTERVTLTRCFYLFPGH
Procedure, shortened: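 Recombinant full-length human caspase 1, ~10 units/assay, in 25 mM K+HEPES pH 7.5 with 10% sucrose, 0.1% CHAPS and 5 mM β-mercaptoethanol. Substrate 10 μM Ac-YVAD-AMC. AMC read at 360/460 nm, 30 °C, with 5% final DMSO. Single-dose screen (typically 5–50 μM), followed by IC50 curves for active compounds.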

Caspase-8 = Caspase-8 (Homo sapiens, UniProt Q14790); assay: Inhibitory activity against Caspase-8; settings: read-out: Ki app
Chain of Caspase-8 (Q14790 217-374 limits assumed): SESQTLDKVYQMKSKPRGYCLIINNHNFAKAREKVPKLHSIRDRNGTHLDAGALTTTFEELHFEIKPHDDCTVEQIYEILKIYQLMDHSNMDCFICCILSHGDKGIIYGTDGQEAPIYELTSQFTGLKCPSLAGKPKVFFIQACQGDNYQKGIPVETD
Chain of Caspase-8 (Q14790 385-479 limits assumed): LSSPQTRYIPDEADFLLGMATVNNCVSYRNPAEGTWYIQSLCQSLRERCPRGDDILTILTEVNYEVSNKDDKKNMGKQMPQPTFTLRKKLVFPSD
Procedure, shortened: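 Recombinant full-length human caspase 8, ~10 units/assay, in Na+MOPS pH 7.5 with 10% glycerol, 0.25 mM EDTA and 5 mM β-mercaptoethanol. Substrate 10 μM Ac-IETD-AMC. Fluorescence at 360/460 nm, 30 °C, 5% final DMSO. Compounds screened at a single dose (typically 5–50 μM), then full IC50 curves for actives.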

C20/A4 [1] = assay: In vitro inhibition of Chondrocyte cell line C20/A4 apoptosis at 10 uM of compound; format: functional, Homo sapiens
Procedure, shortened: (§1)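 Immortalized human chondrocyte line C20/A4 seeded at 20 000 cells/well overnight, then exposed 24 h to 4 μg/mL camptothecin with or without compound. Floating and adherent cells combined and lysed 30 min at 4 °C, then clarified at 14000g. Mono- and oligonucleosome DNA fragments measured by cell death ELISA; result expressed as % inhibition of apoptosis.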

C20/A4 [2] = assay: In vitro inhibition of Chondrocyte cell line C20/A4 apoptosis at 10 uM of compound; Not active; format: functional, cell-based; settings: Homo sapiens; procedure, shortened: as §1
C20/A4 [3] = assay: In vitro inhibition of Chondrocyte cell line C20/A4 apoptosis at 25 uM of compound; Not active; format: functional, cell-based; settings: Homo sapiens; procedure, shortened: as §1

| Ki (Caspase-6) [µM] | Ki (Caspase-1) [µM] | Ki (Caspase-8) [µM] | SMILES | Inhibition (C20/A4 [1]) [%] | NA (C20/A4 [2]) | NA (C20/A4 [3]) |
| --- | --- | --- | --- | --- | --- | --- |
| > 5 | > 5 | > 5 | O=C1C(=O)N(Cc2ccccc2)c2ccc(S(=O)(=O)N3CCC[C@H]3COc3ccccc3)cc21 | 48 |  |  |
| 57 | > 50 | > 50 | CN(CC1CCCN1S(=O)(=O)c1ccc2c(c1)C(=O)C(=O)N2)c1ccccc1 (centres undefined) |  | inactive | inactive |
| > 25 | > 25 | > 25 | COC[C@@H]1CCCN1S(=O)(=O)c1ccc2c(c1)C(=O)C(=O)N2 | 44 |  |  |

More lines, now with the values behind:

| SMILES | Ki (Caspase-6) [µM] | Ki (Caspase-1) [µM] | Ki (Caspase-8) [µM] | Inhibition (C20/A4 [1]) [%] | NA (C20/A4 [2]) | NA (C20/A4 [3]) |
| --- | --- | --- | --- | --- | --- | --- |
| O=C1Nc2ccc(S(=O)(=O)N3CCC[C@H]3CNc3ccccc3)cc2C1=O | 7.5 | 21 | 80 |  |  |  |
| O=C1Nc2ccc(S(=O)(=O)N3CCC[C@H]3COc3ccccc3)cc2C1=O | 29 | 17 | 49 |  |  |  |
